# Screening results (PubChem)
# TNAP act hiacc – TNAP (human) activation, high acceptor; P05186; purified TNAP, CDP-star luminescence, 1 M DEA, 30 min; active compounds read high; 0 = EDTA background, 1 = DMSO-only activity; activation factor at 20 µM; 200,000 tested, under 10 active; AID 1136;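 active = activation factor at least 2 at 20 µM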
# Target sequence (P05186 whole entry, looked up): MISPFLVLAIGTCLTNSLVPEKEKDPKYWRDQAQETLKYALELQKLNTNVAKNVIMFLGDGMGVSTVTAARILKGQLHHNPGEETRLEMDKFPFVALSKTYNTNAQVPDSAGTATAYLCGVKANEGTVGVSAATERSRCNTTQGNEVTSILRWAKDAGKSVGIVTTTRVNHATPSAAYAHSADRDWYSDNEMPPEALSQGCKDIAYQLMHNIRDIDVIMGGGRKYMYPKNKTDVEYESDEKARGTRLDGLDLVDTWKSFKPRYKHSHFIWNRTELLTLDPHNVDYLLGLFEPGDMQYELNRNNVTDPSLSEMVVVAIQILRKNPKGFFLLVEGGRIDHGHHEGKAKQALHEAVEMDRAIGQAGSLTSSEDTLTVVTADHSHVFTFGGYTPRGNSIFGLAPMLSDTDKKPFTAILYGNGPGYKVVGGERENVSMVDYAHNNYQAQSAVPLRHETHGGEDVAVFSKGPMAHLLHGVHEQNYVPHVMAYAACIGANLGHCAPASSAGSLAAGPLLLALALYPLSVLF
#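 Dosing: 20 µM single point. System: human TNAP. Amount: TNAP 1/800 final. Incubation: 30 min, room temperature. Read-out: TNAP activation factor scaled between EDTA and DMSO control wells. Signal: luminescence from CDP-star hydrolysis. Medium: 1 M DEA, pH 9.8, Mg2+, Zn2+. Control set: EDTA negative control, DMSO positive control.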
# HCT116 bCat-KO – beta-catenin-lacking colon tumor cell growth suppression; HCT116 beta-catenin knockout viability, CellTiter-Glo, 60 h; active compounds read low; viability, % at 10 µM; 140,000 compounds, 1.5% hits;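 active = viability at or under a set limit, the compound median less 4 SD, cut at about 6% in these data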
# L major viab – Leishmania major promastigote growth inhibition; Leishmania major promastigotes, resazurin fluorescence viability; inhibition, % at 10 µM; 200,000 compounds, 9% hits; in the data active = inhibition above about 50%;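 also: promastigotes grown with compound for 44 hours at 28 °C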
# TNAP inh hiacc – inhibitors of human TNAP at high phosphate acceptor concentration; P05186; purified TNAP, CDP-star luminescence, 1 M DEA; inhibition, % at 20 µM; 200,000 compounds, 0.03% hits; AID 1135;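 active = over 50% inhibition of tissue-nonspecific alkaline phosphatase at 20 µM in the single-dose screen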
# PTEN del growth – growth suppressors of cells with PTEN tumor suppressor deletion. HCT116 PTEN-null viability, CellTiter-Glo, 60 h; active compounds read low. viability, % at 10 µM. 140,000 compounds, 1.2% hits;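 active = viability at or below a set limit, 4 SD under the median of all tested compounds, cut at about 3.7% in these data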;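 also: PTEN knockout HCT116 line with beta catenin targeted HCT116 as companion control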
# TNAP inh no acc – inhibitors of human TNAP without phosphate acceptor | purified TNAP, CDP-star luminescence, 30 min | P05186 | 200,000 compounds, 0.26% hits | inhibition, % at 20 µM | AID 1012;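 active = tissue-nonspecific alkaline phosphatase inhibition above about 50% at 20 µM in the single-dose screen, limit read from the data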
# Lmaj promast 1uM – inhibitors of Leishmania major promastigote growth, repeat at 1 uM. shares compounds with L major viab. inhibition, % at 1 µM. 1,100 compounds, 13% hits. L. major promastigote growth, resazurin fluorescence, 48 h;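 active = inhibition above about 50% in both repeat tests, limit read from the data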
# Numbers stand for hits; n = inactive; x = no result shown. In the library only some 9.6% were active in any assay of this set; here they are far more common.
SMILES,TNAP act hiacc,HCT116 bCat-KO,L major viab,TNAP inh hiacc,PTEN del growth,TNAP inh no acc,Lmaj promast 1uM
CC1=CC2=NC(=O)/C(=C\c3cccn3CCOc3cccc(C)c3)C(=N)N2O1,n,n,n,n,n,n,x
c1ccc(C(c2nnnn2C2CCCC2)N2CCCCCC2)nc1 (stereo not given),n,n,n,n,n,n,x
Cc1c(-c2ccccc2)c(P(=O)(N2CCOCC2)N2CCOCC2)c2ccccn12,n,n,55.0,n,n,n,n
Cc1ccc2nc(N(CCCN(C)C)C(=O)CCc3ccccc3)sc2c1,n,2.4,66.5,n,1.5,n,n
Cn1c(CN2CCCC2)nc2cc(NS(=O)(=O)c3ccc(Cl)cc3)ccc21,n,n,99.3,n,n,n,n
C=CCSc1nnc2c(n1)[nH]c1c(C)cccc12,n,n,61,n,n,n,n
O=C1C2ON(c3ccc(Br)cc3)C(c3cccnc3)C2C(=O)N1C1CCCCC1 (stereo not given),n,n,85,n,n,n,72
Cc1cc(O)c(C(=O)Cc2csc(C)n2)c(O)c1,n,x,n,n,x,n,x
Cc1cccc(C)c1OCC(=O)OC/C(O)=C(\C#N)c1nc2ccccc2[nH]1,n,n,n,n,n,n,x
CC(=O)c1sc(N/N=C\c2cccc(Br)c2)nc1C,n,n,n,n,n,n,x
S=C(Nc1ccc(Oc2ccc(NC(=S)NC3CCCCC3)cc2)cc1)NC1CCCCC1,n,n,58,n,n,n,n
COc1cccc(N2C(=O)C(c3ccccc3)=C(c3nc4ccccc4s3)C2NC(C)=O)c1 (stereo not given),n,n,n,n,n,n,x
O=c1sc(Nc2ccccc2)nc2ccsc12,n,n,100,n,n,n,n
COc1ccc(Cn2c(O)c(C=Nc3ccccc3)c3ccccc3c2=O)cc1,n,n,n,n,n,n,x
O=C(O)c1cc([N+](=O)[O-])ccc1NCc1ccccc1Cl,n,x,n,n,x,n,x
N#C/C(=C\c1c(N(Cc2ccccc2)Cc2ccccc2)nc2ccccn2c1=O)C(N)=O,n,n,n,n,n,n,x
O=C(CCc1ccccc1)Nc1nnc(-c2ccccn2)o1,n,n,62,n,n,n,n
COCC(=O)N/N=C/c1ccc(Sc2nc3ccccc3s2)o1,n,n,81,n,n,n,n
Cc1ccc(S(=O)(=O)NNC(=O)C2CCN(Cc3ccccc3)CC2)cc1,n,n,85,n,n,n,n
COc1ccc(/C=C/c2cc[n+](C(=O)Cc3ccccc3)cc2)cc1,n,x,100,n,x,n,98
O=C1c2ccccc2C(=O)N1CCCCN(C(=O)c1ccc([N+](=O)[O-])cc1)c1ccc(Cl)cc1,n,n,n,n,n,n,x
CCOc1ccccc1CNCc1ccc(F)cc1,n,x,54,n,x,n,n
CC(C)C(c1nnnn1CC1CCCO1)N1CCN(C2CCCC2)CC1 (stereo not given),n,n,n,n,n,n,x
COc1ccc(/C=N/NC(=O)CNC(=O)c2ccc(S(=O)(=O)N3CCOCC3)cc2)c(OC)c1,n,n,n,n,n,n,x
COc1ccc(-c2nc(NC(=O)c3cc(C(C)(C)C)nn3C)sc2C)cc1,n,n,70,n,n,n,n
SMILES,TNAP act hiacc,HCT116 bCat-KO,L major viab,TNAP inh hiacc,PTEN del growth,TNAP inh no acc,Lmaj promast 1uM
Cn1c2ccccc2n2c(=O)c(Cl)c(-c3ccccc3)c(C#N)c12,n,n,61.6,n,n,n,n
C=CCN(c1ccc(C(=O)Nc2ccc(C)cc2)cc1)S(C)(=O)=O,n,x,n,n,x,n,x
O=C1c2cc([N+](=O)[O-])cc3cc([N+](=O)[O-])cc(c23)C(=O)N1c1ccccn1,n,n,90,n,n,n,n
O=C(CN1C(=O)NC2(CCCc3ccccc32)C1=O)Nc1cccc(S(=O)(=O)N2CCCCC2)c1 (stereo not given),n,n,n,n,n,n,x
Clc1ccc(-c2nnc(-c3ccccc3)c(N3CCSCC3)n2)cc1,n,n,n,n,n,n,x
CC(C)c1ccccc1NC(=O)COC(=O)Cc1c[nH]c2ccccc12,n,n,50,n,n,n,n
Nc1nc(-c2cccs2)c(NC(=O)c2ccccc2)s1,n,n,86,n,n,n,n
O=C(CCC(=O)NNC(=O)Nc1cccc(Cl)c1)NCc1ccccc1,n,x,n,n,x,n,x
CCOC(=O)C1CCN(C(=S)Nc2cc(OC)c(OC)cc2C(=O)OC)CC1,n,n,61.2,n,n,n,n
COCCNC(=O)CSc1cc(=O)n(C)c2cc(Cl)ccc12,n,x,n,n,x,n,x
